For 1 sequence, T/C results are on record in ChEMBL document CHEMBL1123722, “Comparative antitumor studies on platinum(II) and platinum(IV) complexes containing 1,2-diaminocyclohexane” (J Med Chem, 1987).

The test system of one experiment is B16. Kind of experiment: Antitumor activity against B16 tumor ascite cells implanted ip in BDF1 mice was determined at a dose of 1.6-2 mg/kg. The class given is functional, organism-based. Particulars: Mus musculus.
The next experiment deals with L1210. The experiment in a line: Antitumor activity against 10E6 L1210 ascites cells implanted ip in CDF1 mice was determined after a dose of 6-10 mg/kg. The class given is functional, organism-based. Particulars: Mus musculus. In outline: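 CDF1 mice implanted with 1 × 10⁶ L1210 ascites cells ip. Complexes were suspended in 0.9% NaCl with a drop of Tween 80 and given ip on day 1 after tumor inoculation. Groups were five treated mice and 10 leukemic controls. Mice were observed daily. Activity is % T/C: median survival time of treated ÷ untreated controls × 100.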

One may read the T/C as the result in the treated group divided by that in the control group, in per cent.

In the case of CISPLATIN, the T/C in the experiment with B16 amounted to 167%; in the experiment with L1210, 150%.
